Broadly, the Ki is a dissociation constant, usually derived from enzyme kinetics or from competition with a known ligand.

Results on nine compounds are retold here after paper PMC3064429 (Bioorganic & medicinal chemistry, 2011).

Data set [1] is described as follows: Compound stability in stock buffer for in vitro binding assays. The data set is classed as physicochemical. Conditions: for Purity by HPLC after 25 days in stock buffer: 10^-3 M in water with 1% EtOH and 0.1% or 2.5% AcOH; for State after 25 days in stock buffer: stock buffer 2.5% AcOH, 1% EtOH in water. The gist of the method:
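Those prepared as HCl or oxalate salts were held instead in 0.1% AcOH with 1% EtOH. After 25 days in stock buffer, purity of each compound was analysed by analytical HPLC.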

Data set [2] deals with σ1 receptor (Cavia porcellus, UniProt Q60492). The data set can be described thus: Competition binding assay at σ1 receptors with [3H]. Further details: species or system guinea pig.
σ1 receptor (Cavia porcellus, UniProt Q60492), sequence (Q60492 whole entry): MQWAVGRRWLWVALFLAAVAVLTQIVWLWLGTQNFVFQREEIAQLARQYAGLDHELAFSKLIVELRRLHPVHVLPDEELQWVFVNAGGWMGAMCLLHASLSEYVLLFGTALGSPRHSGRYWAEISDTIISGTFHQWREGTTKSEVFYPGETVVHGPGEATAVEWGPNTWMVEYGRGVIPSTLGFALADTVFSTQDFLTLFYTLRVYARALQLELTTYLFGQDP
The target of data set [3] is T1, σ2 receptor (Cavia porcellus, UniProt H0V073).
T1 sequence (H0V073 1-176): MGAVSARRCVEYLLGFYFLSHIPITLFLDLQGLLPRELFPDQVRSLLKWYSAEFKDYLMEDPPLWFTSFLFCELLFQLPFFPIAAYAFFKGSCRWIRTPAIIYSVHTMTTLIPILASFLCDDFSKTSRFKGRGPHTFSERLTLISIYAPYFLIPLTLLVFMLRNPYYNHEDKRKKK
In words: Competition binding assay at σ2 receptors with [3H]DTG / 500 nM. The arrangement: species or system guinea pig.

Data set [4] has as its target σ2 receptor. Conditions: cited from earlier work.
Data set [5] relates to σ1 receptor. Conditions: cited from earlier work.

For the compound “5-bromo-N-(4-(7,8-dimethoxy-2,3,4,5-tetrahydro-1H-benzo[b]azepin-1-yl)butyl)-2,3-dimethoxybenzamide [Compound 7]”, in data set [1], the “Purity by HPLC after 25 days in stock buffer” value (shortened to “Purity by HPLC after 25 days”) was “exceeded 95%”. Further, the “Poorer σ1 affinity relative to 6” value at σ1 receptor [2] (7 (7R-1) vs. 6 (7R-2)) is listed as 20%. Also, the Ki on σ1 receptor [2] (read-out: Ki (nM) σ1, [3H](+)-PTZ, guinea pig brain membranes, mean ± SEM, n = 4) was determined as 2560 ± 175 nM. Moreover, on σ2 receptor [3] (7 (7R-1) vs. 6 (7R-2)), the “Poorer σ2 affinity relative to 6” value was around 30 times. The “Selectivity Ki σ1 / Ki σ2” value on σ2 receptor [3] (ratio of Ki values) is given as 0.29.
“5-bromo-N-(4-((3,4-dimethoxyphenethyl)(methyl)amino)butyl)-2,3-dimethoxybenzamide [Compound 9]”: the “Purity by HPLC after 25 days” value in data set [1] is reported as “exceeded 95%”.
As for `COc1cc2c(cc1OC)CN(CCCCNC(=O)c1cc(Br)cc(OC)c1OC)CC2` [Compound 1], the Ki on σ2 receptor [4] (read-out: Ki (nM) σ2) is 8.2 nM.
In the case of `COc1ccc(CCNCCCCNC(=O)c2cc(Br)cc(OC)c2OC)cc1OC` [Compound 2], the “Decrease in σ2 affinity relative to 1” value in the data set with σ2 receptor [4] (relative to 1) was 1700 fold. The “Change in σ1 affinity relative to 1” value in the data set on σ1 receptor [5] is given as “no change”.
For the compound `COc1cc2c(cc1OC)CN(CCCCNC(=O)c1cc(Br)cc(OC)c1OC)C2` [Compound 3, 5-bromo-N-(4-(5,6-dimethoxyisoindolin-2-yl)butyl)-2,3-dimethoxybenzamide], the “Purity by HPLC after 25 days” value in data set [1] is on record as “exceeded 95%”. For the same compound, the “Decrease in σ1 affinity relative to 1” value on σ1 receptor [2] (relative to 1) is on record as “approximately 50%”. The “Improvement of σ2 affinity over that of 1” value on σ2 receptor [3] (relative to 1) is 70%.
As for `COc1cc2c(cc1OC)CCN(CCCCNC(=O)c1cc(Br)cc(OC)c1OC)CC2` [Compound 4, 5-bromo-N-(4-(7,8-dimethoxy-4,5-dihydro-1H-benzo[d]azepin-3(2H)-yl)butyl)-2,3-dimethoxybenzamide], in data set [1], the “Purity by HPLC after 25 days” value is recorded as “exceeded 95%”. The “Poorest σ1 affinity by a factor compared to 6 and 7” value on σ1 receptor [2] (compared to 6 (7R-2) and 7 (7R-1)) is recorded as 2.
`COc1cc2c(cc1OC)N(CCCCNC(=O)c1cc(Br)cc(OC)c1OC)CC2` [Compound 5, 5-bromo-N-(4-(5,6-dimethoxyindolin-1-yl)butyl)-2,3-dimethoxybenzamide]: the “State after 25 days in stock buffer” value in data set [1] is listed as “totally decomposed”. In addition, on σ1 receptor [2] (3 (5R-2) vs. 5 (5R-1)), the “Poorer σ1 affinity, 3 vs. 5” value was found to be 3 times.
Regarding `COc1cc2c(cc1OC)CN(CCCCNC(=O)c1cc(Br)cc(OC)c1OC)CCC2` [Compound 6, 5-bromo-N-(4-(7,8-dimethoxy-4,5-dihydro-1H-benzo[c]azepin-2(3H)-yl)butyl)-2,3-dimethoxybenzamide], the “Purity by HPLC after 25 days” value in data set [1] is “exceeded 95%”.
Regarding `COc1cc2c(cc1OC)N(CCCCNC(=O)c1cc(Br)cc(OC)c1OC)CCC2` [Compound 8, 5-bromo-N-(4-(6,7-dimethoxy-3,4-dihydroquinolin-1(2H)-yl)butyl)-2,3-dimethoxybenzamide], the “State after 25 days in stock buffer” value in data set [1] is “totally decomposed”. Further, the “σ1 affinity decreased by a factor, relative to 1” value on σ1 receptor [2] (relative to 1 (Mach Lead)) worked out at 5. Moreover, at σ2 receptor [3] (relative to 1 (Mach Lead)), the “σ2 affinity relative to 1 (in words)” value is given as “totally ablated”.
